Published values from different studies.
Compare with care: the assays were run in different laboratories.
Target: Angiopoietin-1 receptor (TEK, Homo sapiens, UniProt Q02763)

Compound	observed	method	tested at	remaining binding [%]
CS(=O)(=O)N1CCCC(NC(=O)[C@H](CCC2CCCCC2)NC(=O)c2ccc(CNc3ncnc4c3nnn4-c3ccccc3)cc2)C1 (stereo partly shown)	cell-free assay	competition with immobilised ligand	0.1 µM	73
O=C(NCCCN1CCOCC1)c1ccc(Nc2nccc(-c3cc4ccccc4s3)n2)cc1	binding	competition with immobilised ligand	1 µM	58
COc1cnc(Nc2cccc(S(N)(=O)=O)c2)nc1N1CCN(c2ccccc2)CC1	binding	competition with immobilised ligand	1 µM	100
O=C(c1ccc(Nc2ncc(Cl)c(-c3ccc(Cl)s3)n2)cc1)N1CCC(N2CCCC2)CC1	binding	competition with immobilised ligand	1 µM	23
COc1ncc2cc3ccccc3nc2c1C#N	cell-free assay	competition with immobilised ligand	5 µM	88
CN(CCCC(F)(F)F)c1nccc(-c2cnn3ncccc23)n1	binding	–	1 µM	100
O=C(Nc1c[nH]nc1C(=O)NC1CCNCC1)c1cc(F)cc(F)c1	binding	competition with immobilised ligand	1 µM	94
N#Cc1ccccc1CSc1nnc2c(n1)[nH]c1ccccc12	binding	competition with immobilised ligand	10 µM	100
C[C@@H]1CCN(c2nccc(-c3cnn4ncccc34)n2)C1	binding	–	1 µM	77
FC(F)(F)Oc1cccc(-c2cnc3ccc(-c4ccncc4)nn23)c1	cell-free assay	competition with immobilised ligand	5 µM	76
CC(C)(C)c1ccc(-c2nc(CBr)nn2-c2cccc(O)c2)cc1	cell-free assay	competition with immobilised ligand	10 µM	99
Cc1nc(N2CC[C@@H](O)C2)ncc1-c1cc(C(F)(F)F)cc2[nH]ncc12	cell-free assay	competition with immobilised ligand	1 µM	100
CC1CCCN1c1nccc(-c2cnn3ncccc23)n1 (stereo not shown)	binding	–	1 µM	98
O=C(NCCCC1CCCCC1)c1ccc(CNC(=O)c2cnn(-c3ccccc3)c2C(F)(F)F)cc1	cell-free assay	competition with immobilised ligand	0.1 µM	100
C[C@@H]1CN(c2ccc3ncc(-c4ccc5[nH]nc(C6CC6)c5c4)n3n2)C[C@H](C)O1	binding	competition with immobilised ligand	50 nM	99
CCCOc1ccc([C@@H]2[C@@H](C(=O)O)[C@H](c3ccc4c(c3)OCO4)CN2CC(=O)Nc2c(CC)cccc2CC)cc1	cell-free assay	competition with immobilised ligand	1 µM	86
O=C(c1ccc(Nc2ncc(Cl)c(-c3cc4ccccc4s3)n2)cc1)N1CCC(N2CCCC2)CC1	binding	competition with immobilised ligand	1 µM	19
C[C@@H](c1cccc(C#N)c1)n1cc(Cl)cc(C(N)=O)c1=N	cell-free assay	competition with immobilised ligand	1 µM	90
CN(C)c1nccc(-c2cnn3ncccc23)n1	binding	–	1 µM	100
CNC(=O)c1ccc(Nc2ncc(C(F)(F)F)c(NCc3nccnc3N(C)S(C)(=O)=O)n2)cc1	cell-free assay	competition with immobilised ligand	0.1 µM	69
c1cnn2ncc(-c3ccnc(N4CCC45COC5)n3)c2c1	binding	–	1 µM	83
C[C@@H]1CN(c2cc(-c3nn(C)c4ccc(OC5(C)CC5)cc34)ncn2)C[C@H](C)O1	cell-free assay	competition with immobilised ligand	1 µM	94
N[C@@H]1CCN(c2nccc(-c3cnn4ncccc34)n2)C1	binding	–	1 µM	98
O=C1CCc2cc(Nc3cc(OC4CCOCC4)c([N+](=O)[O-])cc3Cl)ccc2N1	cell-free assay	competition with immobilised ligand	1 µM	76
CCN1CCN(Cc2ccc(C(=O)Nc3ccc(C)c(Oc4ccc5c(c4)CC(=O)N5)c3)cc2C(F)(F)F)CC1	binding	competition with immobilised ligand	1 µM	100
